Test results as given in publication PMC3581696 (The Journal of General Physiology, 2013).

Tests used:
mEAG1 channel [1] = target: T1, mEAG1 channel (Mus musculus, UniProt Q60603); assay: Outside-out patch-clamp of mEAG1 channels expressed in Xenopus oocytes; type: cell-based; details: 10 µM fisetin; outside-out patches; n = 4
T1 sequence (Q60603 1-989): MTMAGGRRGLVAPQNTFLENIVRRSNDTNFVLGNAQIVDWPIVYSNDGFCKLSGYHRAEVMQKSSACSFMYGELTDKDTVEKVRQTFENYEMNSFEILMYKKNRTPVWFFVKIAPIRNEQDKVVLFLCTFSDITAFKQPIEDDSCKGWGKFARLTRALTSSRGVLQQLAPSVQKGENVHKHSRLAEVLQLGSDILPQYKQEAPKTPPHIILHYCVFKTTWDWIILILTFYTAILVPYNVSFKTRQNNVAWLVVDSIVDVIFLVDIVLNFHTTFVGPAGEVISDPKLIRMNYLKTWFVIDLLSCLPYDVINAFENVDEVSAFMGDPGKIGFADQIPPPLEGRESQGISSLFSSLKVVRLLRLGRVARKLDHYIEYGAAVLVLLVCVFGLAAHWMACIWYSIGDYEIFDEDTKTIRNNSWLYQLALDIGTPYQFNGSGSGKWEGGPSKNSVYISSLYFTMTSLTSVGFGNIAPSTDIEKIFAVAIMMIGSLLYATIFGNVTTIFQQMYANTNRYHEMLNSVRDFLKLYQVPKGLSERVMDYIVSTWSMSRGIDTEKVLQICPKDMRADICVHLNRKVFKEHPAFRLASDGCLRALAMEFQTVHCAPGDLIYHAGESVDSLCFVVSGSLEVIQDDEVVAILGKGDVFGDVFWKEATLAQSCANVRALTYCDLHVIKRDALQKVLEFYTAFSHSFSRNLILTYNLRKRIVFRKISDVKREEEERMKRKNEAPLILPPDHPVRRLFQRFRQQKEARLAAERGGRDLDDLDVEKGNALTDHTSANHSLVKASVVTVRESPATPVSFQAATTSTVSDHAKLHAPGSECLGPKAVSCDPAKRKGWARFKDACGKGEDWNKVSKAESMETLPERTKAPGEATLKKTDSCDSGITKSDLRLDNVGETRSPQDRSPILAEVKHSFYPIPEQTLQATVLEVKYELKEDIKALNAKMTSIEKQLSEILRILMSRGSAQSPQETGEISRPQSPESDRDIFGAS
In short: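 Outside-out patches were excised from Xenopus oocytes expressing mouse EAG1. Bath and pipette solutions were 130 mM KCl, 10 mM HEPES, 0.2 mM EDTA, pH 7.2. Patches were exposed to 10 µM flavonoid. The shift in V1/2 was taken from Boltzmann fits of tail-current conductance–voltage relationships.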

mEAG1 Δ821–989 channels = target: T2, mEAG1 Δ821–989 channels (Mus musculus, UniProt Q60603); assay: Inside-out patch-clamp of post-CNBHD deletion mutant channels; type: cell-based; details: with 30 µM fisetin
T2 sequence (Q60603 1-820): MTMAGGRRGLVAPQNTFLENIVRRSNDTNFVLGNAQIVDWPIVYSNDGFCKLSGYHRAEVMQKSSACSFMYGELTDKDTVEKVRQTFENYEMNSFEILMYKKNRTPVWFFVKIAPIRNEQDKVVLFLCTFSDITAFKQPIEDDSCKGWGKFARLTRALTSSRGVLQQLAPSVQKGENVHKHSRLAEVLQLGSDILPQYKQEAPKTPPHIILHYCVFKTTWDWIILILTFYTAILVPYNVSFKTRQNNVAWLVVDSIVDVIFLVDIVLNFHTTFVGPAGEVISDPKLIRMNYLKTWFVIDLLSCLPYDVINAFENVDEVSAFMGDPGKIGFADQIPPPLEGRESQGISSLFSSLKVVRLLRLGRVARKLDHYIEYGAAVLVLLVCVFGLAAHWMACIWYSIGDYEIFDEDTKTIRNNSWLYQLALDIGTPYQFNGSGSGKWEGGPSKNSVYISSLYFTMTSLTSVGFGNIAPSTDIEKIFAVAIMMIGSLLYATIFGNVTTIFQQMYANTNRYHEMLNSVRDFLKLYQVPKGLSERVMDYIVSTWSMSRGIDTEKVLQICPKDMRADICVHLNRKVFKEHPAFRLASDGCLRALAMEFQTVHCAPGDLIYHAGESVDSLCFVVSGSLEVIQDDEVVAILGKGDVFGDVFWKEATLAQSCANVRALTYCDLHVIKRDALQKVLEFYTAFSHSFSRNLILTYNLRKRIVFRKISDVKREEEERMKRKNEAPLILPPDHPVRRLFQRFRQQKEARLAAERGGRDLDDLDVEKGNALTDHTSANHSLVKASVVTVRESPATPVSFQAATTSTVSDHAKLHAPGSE
In short: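 mEAG1 mutant cRNA was injected into defolliculated Xenopus oocytes, and the vitelline membrane was removed. Inside-out patches were bathed in symmetric 130 mM KCl, 10 mM HEPES, 0.2 mM EDTA, pH 7.2, holding at −100 mV. Steps of 0.1 s from −140 to +50 mV (10-mV increments) were followed by −120 mV tails, without or with 30 µM flavonoid. Peak tails were normalized and Boltzmann-fitted. Deactivation time constant came from single-exponential fits of the −120 mV tail after +50 mV; two-tailed t test.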

[2] = target: T3, purified C-linker/CNBHD of mEAG1 channels (Mus musculus, UniProt Q60603); assay: Tryptophan-to-flavonoid FRET binding assay; details: 100 µM flavonoid; 4 µM protein
T3 sequence (Q60603 505-702): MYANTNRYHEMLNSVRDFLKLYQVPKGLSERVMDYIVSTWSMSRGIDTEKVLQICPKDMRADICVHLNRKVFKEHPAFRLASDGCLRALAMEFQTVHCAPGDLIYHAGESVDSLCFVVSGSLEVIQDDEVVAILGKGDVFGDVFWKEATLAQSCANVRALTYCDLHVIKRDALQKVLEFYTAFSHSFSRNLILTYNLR

mEAG1 channel [3] = target: T1, mEAG1 channel; assay: Inside-out patch-clamp of wild-type mEAG1 channels expressed in Xenopus oocytes; type: cell-based

- shift of the conductance–voltage relationship (mEAG1 channel [1]): −8.1 ± 2.3 mV
- rate (time constant) of deactivation (mEAG1 Δ821–989 channels; at −120 mV, 3.4 ± 0.7 ms without, n = 4): 6.7 ± 2.2 ms
- time constant of deactivation (tail currents of Fig. 5 F) (mEAG1 Δ821–989 channels; tail at −120 mV after step to +50 mV, 5.2 ms without): 13.4 ms
- V1/2 (Boltzmann fit of the averaged conductance–voltage relationship) (mEAG1 Δ821–989 channels; −31.9 mV without, Fig. 5 E): −50.6 mV
- V1/2 of the conductance–voltage relationship (mEAG1 Δ821–989 channels; −36.4 ± 2.5 mV without, n = 4): −51.1 ± 6.0 mV
- decrease of peak fluorescence intensity of the C-linker/CNBHD at 341 nm [2]: 27%
- Hill coefficient, deactivation time constant versus fisetin plot (mEAG1 channel [3]): 1.2
- Hill coefficient, ΔV1/2 versus fisetin plot (mEAG1 channel [3]): 2.2
- effect on mEAG1 currents at high concentration (mEAG1 channel [3]; concentrations of 100 µM and higher): inhibited mEAG1 currents
- time constant of deactivation (mEAG1 channel [3]; with 30 µM fisetin, at −120 mV after step to +50 mV, 4.5 ± 0.8 ms without, n = 6): 7.2 ± 1.0 ms
- time constant of deactivation (single tail current of Fig. 3 C) (mEAG1 channel [3]; with 30 µM fisetin, tail current at −120 mV after step to 50 mV, 5.3 ms before): 13.9 ms
- V1/2 of the conductance–voltage relationship (mEAG1 channel [3]; with 30 µM fisetin, −41.9 ± 4.1 mV without, n = 6): −55.4 ± 3.7 mV
Compound: O=c1c(O)c(-c2ccc(O)c(O)c2)oc2cc(O)ccc12 [Fisetin, 2-(3,4-dihydroxyphenyl)-3,7-dihydroxychromen-4-one]
